These results are taken from publication PMC6427685 (Journal of Enzyme Inhibition and Medicinal Chemistry, 2019).

As usually defined, the IC50 is the concentration that inhibits the measured activity by half.

Data set [1] has as its target Recombinant M. tuberculosis MbtI (Mycobacterium tuberculosis, UniProt P9WFX1). Nature of the data set: biochemical. The settings on record: for remaining activity at 100 µM: pH 7.5, read-out: Residual activity at 100 µM (%).
A further data set is described as follows: Cell viability assay. The class given is cell-based. The settings on record: human, MRC5 human fibroblast lung cells. Put shortly:
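MRC5 human lung fibroblasts were kept at 37 °C in humidified 5% CO2 and seeded in 96-well plates. The next day, vehicle or test compound was added at 200 to 0.01 µM.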

Read-outs that look alike come from different tables or passages of the source.

Recombinant M. tuberculosis MbtI, sequence (P9WFX1 whole entry): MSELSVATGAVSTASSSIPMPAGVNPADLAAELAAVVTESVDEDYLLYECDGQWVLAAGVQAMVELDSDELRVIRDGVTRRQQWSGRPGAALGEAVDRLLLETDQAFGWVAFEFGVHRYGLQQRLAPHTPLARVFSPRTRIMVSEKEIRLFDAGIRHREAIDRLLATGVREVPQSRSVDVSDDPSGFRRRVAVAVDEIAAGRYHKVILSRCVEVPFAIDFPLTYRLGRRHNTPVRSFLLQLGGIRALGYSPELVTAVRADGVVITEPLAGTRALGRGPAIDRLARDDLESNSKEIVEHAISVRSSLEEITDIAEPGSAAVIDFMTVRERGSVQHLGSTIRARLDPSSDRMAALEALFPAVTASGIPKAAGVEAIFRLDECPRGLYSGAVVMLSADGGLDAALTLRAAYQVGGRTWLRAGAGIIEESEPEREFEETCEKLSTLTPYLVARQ

On to `O=C(O)c1ccc(-c2ccc([N+](=O)[O-])cc2O)o1` [1l], for which, in data set [1], the half-maximal inhibitory concentration (IC50) stood at 29.8 ± 4.2 µM and the remaining activity at 100 µM amounted to 13.9 ± 4%.

Turning to `N#Cc1cc([N+](=O)[O-])ccc1-c1ccc(C(=O)O)o1` [1o, 5-(2-cyano-4-nitro-phenyl)furan-2-carboxylate], in data set [1] (compound at 100 µM, 50 µM chorismic acid, 37 °C, pH 7.5), the “Residual activity at 100 µM (%)” value was found to be 5.0 ± 1.9%. Moreover, the IC50 in data set [1] (read-out: MbtI IC50) was found to be 24.4 ± 5.9 µM.

On to `O=C(O)c1ccc(-c2ccc(C(F)(F)F)cc2F)o1` [1b], for which, in data set [1], the IC50 is 27.6 ± 7.3 µM and the remaining activity at 100 µM was found to be 6.1 ± 1.1%.

Consider `O=C(O)c1ccc(-c2ccc([N+](=O)[O-])cc2F)o1` [1k], for which the remaining activity at 100 µM in data set [1] stood at 26.4 ± 4.8%.

As to `Nc1cc([N+](=O)[O-])ccc1-c1ccc(C(=O)O)o1` [1n], in data set [1], the half-maximal inhibitory concentration (IC50) was found to be 24.2 ± 5.4 µM and the remaining activity at 100 µM was found to be 13.5 ± 3.8%.

In the case of `O=C(O)c1ccc(-c2ccc(C(F)(F)F)cc2Br)o1` [1c], the remaining activity at 100 µM in data set [1] turned out to be 38 ± 3.7%.

Take `Cc1cc([N+](=O)[O-])ccc1-c1ccc(C(=O)O)o1` [1m]: in data set [1], the IC50 was 28.5 ± 1.5 µM and the remaining activity at 100 µM was 13.2 ± 5.8%.

On to `N#Cc1cc(C(F)(F)F)ccc1-c1ccc(C(=O)O)o1` [1g, 5-(2-cyano-4-(trifluoromethyl)phenyl)furan-2-carboxylic acid], for which, in data set [1], the IC50 is 18.5 ± 3.2 µM and the remaining activity at 100 µM was determined as 5.7 ± 1.5%.

Turning to `Nc1cc(C(F)(F)F)ccc1-c1ccc(C(=O)O)o1` [1f], in data set [1], the IC50 stood at 34.6 ± 10.9 µM and the remaining activity at 100 µM stood at 13.1 ± 2.4%.

With `O=C(O)c1ccc(-c2ccc([N+](=O)[O-])cc2Br)o1` [1j], the remaining activity at 100 µM in data set [1] worked out at 32.1 ± 2.4%.

As for `Cc1cc(C(F)(F)F)ccc1-c1ccc(C(=O)O)o1` [1e], in data set [1], the IC50 worked out at 31.5 ± 9.6 µM and the remaining activity at 100 µM is 19.3 ± 2.2%.

Turning to `O=C(O)c1ccc(-c2ccc(C(F)(F)F)cc2O)o1` [1d], in data set [1], the IC50 was 35.9 ± 10.3 µM and the remaining activity at 100 µM worked out at 16.8 ± 2.7%.

Consider `O=C(O)c1ccc(-c2ccc([N+](=O)[O-])cc2C(F)(F)F)o1` [1p], for which the remaining activity at 100 µM in data set [1] is 25.1 ± 3.7%. The compound further showed an IC50 at 96 h in the data set “Cell viability assay” of more than 100 µM.
